Assay results as given in ChEMBL document CHEMBL1268856, “The tomato saponin, esculeoside A” (J Nat Prod, 2010).
Calls of active or inactive are those of the source. The rule behind the calls is not given here.

Experiments:
[1] = molecular target: T1, Sterol O-acyltransferase 1 (Homo sapiens) (UniProt P35610); assay: Inhibition of human ACAT1 expressed in CHO cells assessed as inhibition of [3H]oleate-induced cholesterol ester accumulation; format: cell-based
T1 sequence (whole entry): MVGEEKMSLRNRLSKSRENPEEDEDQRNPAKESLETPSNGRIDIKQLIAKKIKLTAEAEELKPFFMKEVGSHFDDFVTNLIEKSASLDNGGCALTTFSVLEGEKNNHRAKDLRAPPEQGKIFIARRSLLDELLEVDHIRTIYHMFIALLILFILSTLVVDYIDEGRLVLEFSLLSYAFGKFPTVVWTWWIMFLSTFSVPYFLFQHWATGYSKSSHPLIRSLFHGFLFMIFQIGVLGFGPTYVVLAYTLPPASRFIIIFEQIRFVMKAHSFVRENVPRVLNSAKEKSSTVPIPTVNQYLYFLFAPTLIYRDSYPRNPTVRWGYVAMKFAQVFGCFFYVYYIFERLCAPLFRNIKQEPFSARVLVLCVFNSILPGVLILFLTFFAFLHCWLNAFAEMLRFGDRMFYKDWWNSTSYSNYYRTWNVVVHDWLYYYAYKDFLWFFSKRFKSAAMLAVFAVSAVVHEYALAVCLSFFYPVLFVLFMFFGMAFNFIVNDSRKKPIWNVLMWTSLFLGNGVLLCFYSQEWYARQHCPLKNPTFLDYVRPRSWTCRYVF
How it was run: (§1)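 CHO cells overexpressing human ACAT-1 or ACAT-2 were incubated 24 h in medium with 10% fetal calf serum, 0.1 mM [3H]oleate-BSA and the indicated compound concentrations. [3H]cholesteryl ester was separated by TLC and radioactivity measured. Repeated three times.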

MDM [2] = assay: Antihyperlipidemic activity in human MDM cell assessed as inhibition of acetule-LDL-induced cholesterol ester accumulation after 5 hrs; format: functional, cell-based
[3] = molecular target: T2, Sterol O-acyltransferase 2 (Homo sapiens) (UniProt O75908); assay: Inhibition of human ACAT2 expressed in CHO cells assessed as inhibition of [3H]oleate-induced cholesterol ester accumulation; format: cell-based; how it was run: as §1
T2 sequence (whole entry): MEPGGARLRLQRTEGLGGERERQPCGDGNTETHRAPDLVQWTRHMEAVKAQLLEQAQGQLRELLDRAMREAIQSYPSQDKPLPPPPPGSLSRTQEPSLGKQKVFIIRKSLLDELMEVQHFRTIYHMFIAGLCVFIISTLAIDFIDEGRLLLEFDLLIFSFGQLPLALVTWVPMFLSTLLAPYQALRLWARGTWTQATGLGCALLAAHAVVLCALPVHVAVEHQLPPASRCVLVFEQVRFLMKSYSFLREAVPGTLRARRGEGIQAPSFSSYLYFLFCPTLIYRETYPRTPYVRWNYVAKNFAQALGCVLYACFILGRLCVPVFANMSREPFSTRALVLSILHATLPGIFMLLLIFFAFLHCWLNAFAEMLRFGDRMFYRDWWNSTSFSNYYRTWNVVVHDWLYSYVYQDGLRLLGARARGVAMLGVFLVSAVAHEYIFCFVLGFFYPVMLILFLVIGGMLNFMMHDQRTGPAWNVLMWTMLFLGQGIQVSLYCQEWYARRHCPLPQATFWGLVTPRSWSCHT

MDM [4] = assay: Antihyperlipidemic activity in human MDM cell assessed as inhibition of acetule-LDL-induced cholesterol ester accumulation after 24 hrs; format: functional, cell-based
How it was run: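 Human monocyte-derived macrophages were incubated 24 h with 50 µg/mL acetyl-LDL plus 0.1 mM [3H]oleate conjugated to BSA, with or without compound. [3H]cholesteryl ester was separated by TLC and counted by radioscanner. Three independent experiments; means ± SD.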

Mus musculus [5] = assay: Antihyperlipidemic in apoE deficient mouse assessed as reduction in triglyceride level at 100 mg/kg qd after 90 hrs; format: functional; parameters: scale not given: the % may be the effect or the level left; details: in the assay text read “after 90 days” for “after 90 hrs”
How it was run: (§2)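 ApoE-deficient mice were fed diets with or without compound (100 mg/kg/day) for 90 days, n = 10 per group. Plasma total cholesterol, LDL cholesterol and triglyceride were then measured. Data are means ± SD.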

Mus musculus [6] = assay: Antihyperlipidemic in apoE deficient mouse assessed as reduction in LDL cholesterol level at 100 mg/kg qd after 90 hrs; format: functional; parameters: scale not given: the % may be the effect or the level left; details: in the assay text read “after 90 days” for “after 90 hrs”; how it was run: as §2
Mus musculus [7] = assay: Antihyperlipidemic in apoE deficient mouse assessed as reduction in total cholesterol level at 100 mg/kg qd after 90 hrs; format: functional; parameters: scale not given: the % may be the effect or the level left; details: in the assay text read “after 90 days” for “after 90 hrs”; how it was run: as §2
[8] = Cytotoxicity against human MDM cells at 100 uM; format: cell-based
Mus musculus [9] = assay: Antiatherogenesis in apoE deficient mouse assessed as reduction in aortic lesions at 100 mg/kg qd; format: functional, Aorta; parameters: scale not given: the % may be the effect or the level left
How it was run: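 ApoE-deficient mice given diet with or without compound at 100 mg/kg/day for 90 days, n = 10 per group. Aortic sinus cross sections stained with oil red O and viewed at ×200. Cross-sectional lesion area was quantified and compared with untreated controls.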

Row | Activity [1] | Activity [3] | SMILES | Activity (MDM [2]) | Activity (MDM [4]) | Activity (Mus musculus [5]) | Activity (Mus musculus [6]) | Activity (Mus musculus [7]) | Activity [8] | Activity (Mus musculus [9])
1 | Dose-dependent effect | Dose-dependent effect | C[C@@H]1[C@H]2[C@H](C[C@H]3[C@@H]4CC[C@H]5C[C@@H](O)CC[C@]5(C)[C@H]4CC[C@]23C)O[C@@]12NC[C@@H](CO)C[C@@H]2O | Dose-dependent effect | Active | – | – | – | – | –
2 | – | – | CC(=O)O[C@H]1C[C@H](CO[C@@H]2O[C@H](CO)[C@@H](O)[C@H](O)[C@H]2O)CN[C@@]12O[C@H]1C[C@H]3[C@@H]4CC[C@H]5C[C@@H](O[C@@H]6O[C@H](CO)[C@H](O[C@@H]7O[C@H](CO)[C@@H](O)[C@H](O[C@@H]8OC[C@@H](O)[C@H](O)[C@H]8O)[C@H]7O[C@H]7O[C@H](CO)[C@@H](O)[C@H](O)[C@H]7O)[C@H](O)[C@H]6O)CC[C@]5(C)[C@H]4CC[C@]3(C)[C@H]1[C@H]2C [ESCULEOSIDE A] | – | Active | 45% | 25% | 25% | Non-toxic | 52%
